Legend:
Type in all cases: functional
CCRF-CEM = assay: Growth inhibition of human CCRF-CEM cells assessed as cell growth at 10 uM after 48 hrs by sulforhodamine B assay; settings: read-out: Activity
Method in brief: (§1)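 NCI 60-cell-line panel screen (nine cancer types). Compounds added at single concentration 10^-5 M, cultures incubated 48 h; growth inhibition percentages reported.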

HL-60(TB) = assay: Growth inhibition of human HL-60(TB) cells assessed as cell growth at 10 uM after 48 hrs by sulforhodamine B assay; settings: HL-60, 48 h, read-out: Activity
Method in brief: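 Screened by the NCI in its 60-cell-line panel covering nine cancer types, including leukemia. Compounds were added at a single concentration, and the cultures were incubated for 48 h. Results are reported as percent growth inhibition.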

MOLT-4 = assay: Growth inhibition of human MOLT4 cells assessed as cell growth at 10 uM after 48 hrs by sulforhodamine B assay; settings: MOLT-4, 48 h, read-out: Activity; method in brief: as §1
RPMI-8226 = assay: Growth inhibition of human RPMI8226 cells assessed as cell growth at 10 uM after 48 hrs by sulforhodamine B assay; settings: RPMI-8226, 48 h, read-out: Activity; method in brief: as §1
SR = assay: Growth inhibition of human SR cells assessed as cell growth at 10 uM after 48 hrs by sulforhodamine B assay; settings: read-out: Activity
Method in brief: (§2)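 NCI 60-cell-line panel from nine tumour types (leukaemia, lung, colon, CNS, melanoma, ovarian, renal, prostate, breast). Each compound was added at one single concentration, and cultures were incubated for 48 h. Results are reported as percent growth inhibition.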

A549 = assay: Growth inhibition of human A549/ATCC cells assessed as cell growth at 10 uM after 48 hrs by sulforhodamine B assay; settings: A549, 48 h, read-out: Activity; method in brief: as §1
HOP-62 = assay: Growth inhibition of human HOP62 cells assessed as cell growth at 10 uM after 48 hrs by sulforhodamine B assay; settings: HOP-62, 48 h, read-out: Activity; method in brief: as §1
HOP-92 = assay: Growth inhibition of human HOP92 cells assessed as cell growth at 10 uM after 48 hrs by sulforhodamine B assay; settings: HOP-92, 48 h, read-out: Activity; method in brief: as §1
NCI-H322M = assay: Growth inhibition of human NCI-H322M cells assessed as cell growth at 10 uM after 48 hrs by sulforhodamine B assay; settings: read-out: Activity; method in brief: as §1
NCI-H522 = assay: Growth inhibition of human NCI-H522 cells assessed as cell growth at 10 uM after 48 hrs by sulforhodamine B assay; settings: NCI-H522, 48 h, read-out: Activity; method in brief: as §1
HCT-116 = assay: Growth inhibition of human HCT116 cells assessed as cell growth at 10 uM after 48 hrs by sulforhodamine B assay; settings: HCT-116, 48 h, read-out: Activity; method in brief: as §1
HCT-15 = assay: Growth inhibition of human HCT15 cells assessed as cell growth at 10 uM after 48 hrs by sulforhodamine B assay; settings: HCT-15, 48 h, read-out: Activity; method in brief: as §1
HT-29 = assay: Growth inhibition of human HT-29 cells assessed as cell growth at 10 uM after 48 hrs by sulforhodamine B assay; settings: HT-29, 48 h, read-out: Activity; method in brief: as §1
KM12 = assay: Growth inhibition of human KM12 cells assessed as cell growth at 10 uM after 48 hrs by sulforhodamine B assay; settings: KM12, 48 h, read-out: Activity; method in brief: as §1
SW-620 = assay: Growth inhibition of human SW620 cells assessed as cell growth at 10 uM after 48 hrs by sulforhodamine B assay; settings: SW-620, 48 h, read-out: Activity; method in brief: as §2
SF-268 = assay: Growth inhibition of human SF268 cells assessed as cell growth at 10 uM after 48 hrs by sulforhodamine B assay; settings: SF-268, 48 h, read-out: Activity; method in brief: as §1
SF-539 = assay: Growth inhibition of human SF539 cells assessed as cell growth at 10 uM after 48 hrs by sulforhodamine B assay; settings: SF-539, 48 h, read-out: Activity; method in brief: as §1
SNB-75 = assay: Growth inhibition of human SNB75 cells assessed as cell growth at 10 uM after 48 hrs by sulforhodamine B assay; settings: SNB-75, 48 h, read-out: Activity; method in brief: as §2
U-251 = assay: Growth inhibition of human U251 cells assessed as cell growth at 10 uM after 48 hrs by sulforhodamine B assay; settings: U-251, 48 h, read-out: Activity; method in brief: as §2
LOX IMVI = assay: Growth inhibition of human LOXIMVI cells assessed as cell growth at 10 uM after 48 hrs by sulforhodamine B assay; settings: read-out: Activity; method in brief: as §1
Malme-3M = assay: Growth inhibition of human MALME-3M cells assessed as cell growth at 10 uM after 48 hrs by sulforhodamine B assay; settings: read-out: Activity; method in brief: as §1
SK-MEL-2 = assay: Growth inhibition of human SK-MEL-2 cells assessed as cell growth at 10 uM after 48 hrs by sulforhodamine B assay; settings: SK-MEL-2, 48 h, read-out: Activity; method in brief: as §1
OVCAR-4 = assay: Growth inhibition of human OVCAR4 cells assessed as cell growth at 10 uM after 48 hrs by sulforhodamine B assay; settings: OVCAR-4, 48 h, read-out: Activity; method in brief: as §1
786-0 = assay: Growth inhibition of human 786-0 cells assessed as cell growth at 10 uM after 48 hrs by sulforhodamine B assay; settings: 786-0, 48 h, read-out: Activity; method in brief: as §1
A498 = assay: Growth inhibition of human A498 cells assessed as cell growth at 10 uM after 48 hrs by sulforhodamine B assay; settings: A498, 48 h, read-out: Activity; method in brief: as §1
ACHN = assay: Growth inhibition of human ACHN cells assessed as cell growth at 10 uM after 48 hrs by sulforhodamine B assay; settings: read-out: Activity; method in brief: as §1
TK-10 = assay: Growth inhibition of human TK10 cells assessed as cell growth at 10 uM after 48 hrs by sulforhodamine B assay; settings: TK-10, 48 h, read-out: Activity; method in brief: as §2
UO-31 = assay: Growth inhibition of human UO31 cells assessed as cell growth at 10 uM after 48 hrs by sulforhodamine B assay; settings: UO-31, 48 h, read-out: Activity; method in brief: as §2
PC-3 = assay: Growth inhibition of human PC3 cells assessed as cell growth at 10 uM after 48 hrs by sulforhodamine B assay; settings: PC-3, 48 h, read-out: Activity; method in brief: as §1
DU-145 = assay: Growth inhibition of human DU145 cells assessed as cell growth at 10 uM after 48 hrs by sulforhodamine B assay; settings: DU-145, 48 h, read-out: Activity; method in brief: as §1
MCF7 = assay: Growth inhibition of human MCF7 cells assessed as cell growth at 10 uM after 48 hrs by sulforhodamine B assay; settings: MCF7, 48 h, read-out: Activity; method in brief: as §1
MDA-MB-231 = assay: Growth inhibition of human MDA-MB-231 cells assessed as cell growth at 10 uM after 48 hrs by sulforhodamine B assay; settings: MDA-MB-231, 48 h, read-out: Activity; method in brief: as §1
BT-549 = assay: Growth inhibition of human BT549 cells assessed as cell growth at 10 uM after 48 hrs by sulforhodamine B assay; settings: BT-549, 48 h, read-out: Activity; method in brief: as §1

Row | SMILES | growth at 10 µM (HL-60(TB)) [%] | growth at 10 µM (RPMI-8226) [%] | growth at 10 µM (SR) [%] | growth at 10 µM (A549) [%] | growth at 10 µM (HOP-62) [%] | growth at 10 µM (HOP-92) [%] | growth at 10 µM (NCI-H322M) [%] | growth at 10 µM (NCI-H522) [%] | growth at 10 µM (HCT-116) [%] | growth at 10 µM (HCT-15) [%] | growth at 10 µM (HT-29) [%] | growth at 10 µM (KM12) [%] | growth at 10 µM (SW-620) [%] | growth at 10 µM (SF-268) [%] | growth at 10 µM (SF-539) [%] | growth at 10 µM (SNB-75) [%] | growth at 10 µM (U-251) [%] | growth at 10 µM (LOX IMVI) [%] | growth at 10 µM (Malme-3M) [%] | growth at 10 µM (SK-MEL-2) [%] | also measured
1 | COc1cccc(-n2nc(C(=O)NCc3ccccc3OC)nc2-c2cc(OC)c(OC)c(OC)c2)c1 | 103 | 100 | 93.8 | 92.8 | 85.9 | 108 | 94.3 | 60.5 | 102 | 96.8 | 81.3 | 95.6 | 111 | 95.5 | 96.5 | 63 | 97.1 | 95.9 | 99.7 | 77.8 | growth at 10 µM (CCRF-CEM): 107%; growth at 10 µM (MOLT-4): 103%; growth at 10 µM (OVCAR-4): 90.8%; growth at 10 µM (786-0): 94%; growth at 10 µM (A498): 104%; growth at 10 µM (ACHN): 106%; growth at 10 µM (TK-10): 81%; growth at 10 µM (UO-31): 59.1%; growth at 10 µM (PC-3): 104%; growth at 10 µM (DU-145): 106%; growth at 10 µM (MCF7): 98.7%; growth at 10 µM (MDA-MB-231): 93%; growth at 10 µM (BT-549): 103%
2 | CCOc1ccc(-n2nc(C(=O)NCc3ccccc3OC)nc2-c2cc(OC)c(OC)c(OC)c2)cc1 | 19.1 | 26.9 | 35.9 | 34.5 | 62.2 | 29 | 52.4 | 35.7 | 25.3 | 29 | 40.6 | 33.8 | 58 | 54.1 | 49.2 | 30 | 42.5 | 36.3 | 87.5 | 41.5 | growth at 10 µM (CCRF-CEM): 39.7%; growth at 10 µM (MOLT-4): 0.38%; growth at 10 µM (OVCAR-4): 23.4%; growth at 10 µM (786-0): 41.5%; growth at 10 µM (A498): 30%; growth at 10 µM (ACHN): 19.6%; growth at 10 µM (TK-10): 46.5%; growth at 10 µM (UO-31): -2.66%; growth at 10 µM (PC-3): 24.6%; growth at 10 µM (DU-145): 65.2%; growth at 10 µM (MCF7): 22.1%; growth at 10 µM (MDA-MB-231): 17.8%; growth at 10 µM (BT-549): 33.9%
3 | CCOc1ccc(-n2nc(C(=O)Nc3ccc(F)c(F)c3F)nc2-c2cc(OC)c(OC)c(OC)c2)cc1 | 81.5 | 87.2 | 86.5 | 85.7 | 86.5 | 84.9 | 69.5 | 71.5 | 73.4 | 64.3 | 87.8 | 96 | 103 | 82.3 | 87.9 | 68.3 | 98.2 | 94 | 86.9 | 84.1 | growth at 10 µM (OVCAR-4): 78.8%; growth at 10 µM (786-0): 79.6%; growth at 10 µM (A498): 88.7%; growth at 10 µM (ACHN): 85.2%; growth at 10 µM (TK-10): 101%; growth at 10 µM (UO-31): 51.5%; growth at 10 µM (PC-3): 71.6%; growth at 10 µM (DU-145): 105%; growth at 10 µM (MCF7): 79.5%; growth at 10 µM (MDA-MB-231): 73.6%; growth at 10 µM (BT-549): 78.9%

Source: ChEMBL document CHEMBL4138126, “Synthesis, antiproliferative, anti-tubulin activity, and docking study of new 1,2,4-triazoles as potential combretastatin analogues” (Eur J Med Chem, 2017)
